# Where “and” joins values, the source holds several entries; their conditions need not be identical. Identical values can stand only once.
# System: Fibroblast
# Assay: Multiplex assay against human fibroblast
# Format: toxicity, cell-based
# Method in brief: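 At seeding, live cells were stained with Hoechst33342, BioTracker Green Microtubule Cytoskeleton Dye, MitoTracker Red and Annexin V Alexa Fluor 680. After compound addition they were imaged on a CQ1 microscope at 37°C and 5% CO2, and CellPathfinder machine-learning gating sorted them into Hoechst high-intensity objects or normal cells, with normal cells further split into healthy, pyknosed or fragmented nuclei and pyknosed cells into mitotic or apoptotic. Tubulin, mitochondrial-mass and membrane-permeability phenotypes are given as per cents of cells with healthy nuclei.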
# [1] = 12 h, 1 µM, compound concentration 1 uM
# [2] = 12 h, 10 µM, compound concentration 10 uM
# [3] = 24 h, 1 µM, compound concentration 1 uM
# [4] = 24 h, 10 µM, compound concentration 10 uM
# [5] = 48 h, 1 µM, compound concentration 1 uM
# [6] = 48 h, 10 µM, compound concentration 10 uM
structure (smiles),measurement,setting,value
Cc1cc(C(C#N)c2ccc(Cl)cc2)c(Cl)cc1NC(=O)c1cc(I)cc(I)c1O (stereo not drawn) [CLOSANTEL],Population Fragmented Nuclei (%),[1],11% and 4.88%
same,Population Healthy Nuclei (%),[1],69% and 80%
same,Population Hoechst High Intensity Objects (%),[1],0%
same,Population Membrane Permeable-Phenotype (%),[1],3.62% and 2.44%
same,Population Mitochondria Different-Phenotype (%),[1],10.14% and 4.88%
same,Population Mitotic Cells (%),[1],97.5% and 87.1%
same,Population Normal (%),[1],100%
same,Population Pyknosed Nuclei (%),[1],20% and 15.12%
same,Population Tubulin-Different-Phenotype (%),[1],11.59%
same,Total Cell Count,[1],200 and 205
same,Population Fragmented Nuclei (%),[2],14.05% and 6.49%
same,Population Healthy Nuclei (%),[2],60.33% and 78.38%
same,Population Hoechst High Intensity Objects (%),[2],0%
same,Population Membrane Permeable-Phenotype (%),[2],3.42% and 2.76%
same,Population Mitochondria Different-Phenotype (%),[2],8.22% and 6.21%
same,Population Mitotic Cells (%),[2],95.16% and 78.57%
same,Population Normal (%),[2],100%
same,Population Pyknosed Nuclei (%),[2],25.62% and 15.14%
same,Population Tubulin-Different-Phenotype (%),[2],12.33% and 14.48%
same,Total Cell Count,[2],242 and 185
same,Population Apoptotic (%),[3],11.76% and 28.57%
same,Population Fragmented Nuclei (%),[3],7.66% and 4.52%
same,Population Healthy Nuclei (%),[3],77.03% and 88.44%
same,Population Hoechst High Intensity Objects (%),[3],0%
same,Population Membrane Permeable-Phenotype (%),[3],1.17% and 0.57%
same,Population Mitochondria Different-Phenotype (%),[3],7.6% and 4.55%
same,Population Mitotic Cells (%),[3],88.24% and 71.43%
same,Population Normal (%),[3],100%
same,Population Pyknosed Nuclei (%),[3],15.32% and 7.04%
same,Population Tubulin-Different-Phenotype (%),[3],12.28% and 13.07%
same,Total Cell Count,[3],222 and 199
same,Population Apoptotic (%),[4],10.53% and 22.73%
same,Population Fragmented Nuclei (%),[4],9.54% and 3.72%
same,Population Healthy Nuclei (%),[4],74.69% and 84.57%
same,Population Hoechst High Intensity Objects (%),[4],0%
same,Population Membrane Permeable-Phenotype (%),[4],2.22% and 2.52%
same,Population Mitochondria Different-Phenotype (%),[4],3.89% and 5.03%
same,Population Mitotic Cells (%),[4],89.47% and 77.27%
same,Population Normal (%),[4],100%
same,Population Pyknosed Nuclei (%),[4],15.77% and 11.7%
same,Population Tubulin-Different-Phenotype (%),[4],12.78% and 13.84%
same,Total Cell Count,[4],241 and 188
same,Population Apoptotic (%),[5],35.29% and 17.65%
same,Population Fragmented Nuclei (%),[5],10.13% and 6.91%
same,Population Healthy Nuclei (%),[5],82.38% and 85.25%
same,Population Hoechst High Intensity Objects (%),[5],0%
same,Population Membrane Permeable-Phenotype (%),[5],1.07% and 1.62%
same,Population Mitotic Cells (%),[5],64.71% and 82.35%
same,Population Normal (%),[5],100%
same,Population Pyknosed Nuclei (%),[5],7.49% and 7.83%
same,Population Tubulin-Different-Phenotype (%),[5],8.02% and 14.05%
same,Total Cell Count,[5],227 and 217
same,Population Apoptotic (%),[6],33.33% and 66.67%
same,Population Fragmented Nuclei (%),[6],6.69% and 4.66%
same,Population Healthy Nuclei (%),[6],88.85% and 92.23%
same,Population Hoechst High Intensity Objects (%),[6],0%
same,Population Membrane Permeable-Phenotype (%),[6],0.84% and 3.93%
same,Population Mitochondria Different-Phenotype (%),[6],12.13% and 3.93%
same,Population Mitotic Cells (%),[6],66.67% and 33.33%
same,Population Normal (%),[6],100%
same,Population Pyknosed Nuclei (%),[6],4.46% and 3.11%
same,Population Tubulin-Different-Phenotype (%),[6],5.02% and 12.36%
same,Total Cell Count,[6],269 and 193
Cl.Cl.OCCOCCN1CCN(C(c2ccccc2)c2ccc(Cl)cc2)CC1 (stereo not drawn) [HYDROXYZINE HYDROCHLORIDE],Population Apoptotic (%),[1],43% and 51%
same,Population Fragmented Nuclei (%),[1],11% and 22%
same,Population Healthy Nuclei (%),[1],75% and 57%
same,Population Hoechst High Intensity Objects (%),[1],1% and 7%
same,Population Membrane Permeable-Phenotype (%),[1],0% and 8%
same,Population Mitochondria Different-Phenotype (%),[1],4% and 6%
same,Population Mitotic Cells (%),[1],56% and 48%
same,Population Normal (%),[1],98% and 92%
same,Population Pyknosed Nuclei (%),[1],13% and 20%
same,Population Tubulin-Different-Phenotype (%),[1],25% and 46%
same,Total Cell Count,[1],177 and 155
same,Population Apoptotic (%),[2],47% and 40%
same,Population Fragmented Nuclei (%),[2],27% and 19%
same,Population Healthy Nuclei (%),[2],58% and 47%
same,Population Hoechst High Intensity Objects (%),[2],2% and 7%
same,Population Membrane Permeable-Phenotype (%),[2],0% and 7%
same,Population Mitochondria Different-Phenotype (%),[2],14% and 6%
same,Population Mitotic Cells (%),[2],52% and 59%
same,Population Normal (%),[2],97% and 92%
same,Population Pyknosed Nuclei (%),[2],14% and 32%
same,Population Tubulin-Different-Phenotype (%),[2],45% and 58%
same,Total Cell Count,[2],247 and 178
same,Population Apoptotic (%),[3],30% and 44%
same,Population Fragmented Nuclei (%),[3],9% and 26%
same,Population Healthy Nuclei (%),[3],78% and 54%
same,Population Hoechst High Intensity Objects (%),[3],1% and 5%
same,Population Membrane Permeable-Phenotype (%),[3],2% and 5%
same,Population Mitochondria Different-Phenotype (%),[3],6% and 3%
same,Population Mitotic Cells (%),[3],70% and 55%
same,Population Normal (%),[3],98% and 94%
same,Population Pyknosed Nuclei (%),[3],12% and 18%
same,Population Tubulin-Different-Phenotype (%),[3],30% and 47%
same,Total Cell Count,[3],163 and 154
same,Population Apoptotic (%),[4],51% and 36%
same,Population Fragmented Nuclei (%),[4],28% and 29%
same,Population Healthy Nuclei (%),[4],62% and 50%
same,Population Hoechst High Intensity Objects (%),[4],1% and 9%
same,Population Membrane Permeable-Phenotype (%),[4],1% and 6%
same,Population Mitochondria Different-Phenotype (%),[4],10% and 6%
same,Population Mitotic Cells (%),[4],48% and 63%
same,Population Normal (%),[4],98% and 90%
same,Population Pyknosed Nuclei (%),[4],9% and 20%
same,Population Tubulin-Different-Phenotype (%),[4],47% and 66%
same,Total Cell Count,[4],284 and 198
same,Population Apoptotic (%),[5],60% and 42%
same,Population Fragmented Nuclei (%),[5],17% and 34%
same,Population Healthy Nuclei (%),[5],68% and 56%
same,Population Hoechst High Intensity Objects (%),[5],4% and 3%
same,Population Membrane Permeable-Phenotype (%),[5],0% and 2%
same,Population Mitochondria Different-Phenotype (%),[5],3% and 5%
same,Population Mitotic Cells (%),[5],39% and 57%
same,Population Normal (%),[5],95% and 96%
same,Population Pyknosed Nuclei (%),[5],13% and 9%
same,Population Tubulin-Different-Phenotype (%),[5],31% and 44%
same,Total Cell Count,[5],175 and 155
same,Population Apoptotic (%),[6],80% and 37%
same,Population Fragmented Nuclei (%),[6],22% and 36%
same,Population Healthy Nuclei (%),[6],69% and 47%
same,Population Hoechst High Intensity Objects (%),[6],4% and 6%
same,Population Membrane Permeable-Phenotype (%),[6],0% and 11%
same,Population Mitochondria Different-Phenotype (%),[6],7% and 2%
same,Population Normal (%),[6],95% and 94%
same,Population Pyknosed Nuclei (%),[6],8% and 15%
same,Population Tubulin-Different-Phenotype (%),[6],62% and 57%
same,Total Cell Count,[6],272 and 200

# — ChEMBL document CHEMBL5724801, “EUbOPEN Chemogenomics Library - Multiplex” (2024)
